Results reported in article PMC11066147 (Heliyon, 2024).
Entries after “also recorded” stand apart in the source; their conditions may differ.

How the values were obtained:
[1] = system: clients from E. coli JM109 cells; experiment: co-affinity assay coupled to LC-MS, clients from E. coli JM109; format: binding
Method in brief: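 Pull-down bait was His-tagged Hsp70 (wild type or linker-swap variant), immobilised on cobalt resin in TBS (10 mM Tris-HCl pH 7.5, 50 mM NaCl, 10 mM imidazole) for 4 h at 4 °C, then washed 5×. E. coli JM109 lysate (prey) was added overnight at 4 °C, followed by 5 washes. Elution used 290 mM imidazole. Eluates were run on silver-stained SDS-PAGE; unique bands were excised and identified by LC-MS.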

DnaK = DnaK (Escherichia coli, UniProt P0A6Y8); details: SPR; presence of ATP
DnaK, sequence (P0A6Y8 whole entry): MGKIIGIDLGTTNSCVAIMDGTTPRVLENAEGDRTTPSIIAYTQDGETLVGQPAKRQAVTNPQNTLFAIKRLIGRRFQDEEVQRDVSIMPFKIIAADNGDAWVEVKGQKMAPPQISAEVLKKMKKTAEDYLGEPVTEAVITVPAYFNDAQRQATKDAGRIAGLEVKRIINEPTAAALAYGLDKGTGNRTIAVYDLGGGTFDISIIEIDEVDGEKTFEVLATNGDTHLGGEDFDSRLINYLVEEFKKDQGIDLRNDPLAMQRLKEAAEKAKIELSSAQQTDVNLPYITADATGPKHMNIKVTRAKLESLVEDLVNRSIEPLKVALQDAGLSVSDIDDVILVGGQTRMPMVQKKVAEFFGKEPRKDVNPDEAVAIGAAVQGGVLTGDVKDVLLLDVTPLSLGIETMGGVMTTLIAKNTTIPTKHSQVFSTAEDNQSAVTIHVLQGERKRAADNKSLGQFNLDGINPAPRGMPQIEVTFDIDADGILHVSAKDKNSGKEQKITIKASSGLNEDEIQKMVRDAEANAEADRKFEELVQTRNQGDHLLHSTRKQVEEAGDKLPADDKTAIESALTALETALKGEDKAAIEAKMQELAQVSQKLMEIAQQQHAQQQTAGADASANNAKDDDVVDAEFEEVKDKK

[2] = system: clients from E. coli ΔdnaK52 cells; experiment: co-affinity assay coupled to LC-MS, clients from E. coli ΔdnaK52; format: binding
proteins = details: ref [33]; cited from earlier work
PfHsp70-z = target: T1, PfHsp70-z (Plasmodium falciparum, UniProt Q8IC01); details: previous study, ref [10], cited from earlier work
T1 sequence (Q8IC01 1-873): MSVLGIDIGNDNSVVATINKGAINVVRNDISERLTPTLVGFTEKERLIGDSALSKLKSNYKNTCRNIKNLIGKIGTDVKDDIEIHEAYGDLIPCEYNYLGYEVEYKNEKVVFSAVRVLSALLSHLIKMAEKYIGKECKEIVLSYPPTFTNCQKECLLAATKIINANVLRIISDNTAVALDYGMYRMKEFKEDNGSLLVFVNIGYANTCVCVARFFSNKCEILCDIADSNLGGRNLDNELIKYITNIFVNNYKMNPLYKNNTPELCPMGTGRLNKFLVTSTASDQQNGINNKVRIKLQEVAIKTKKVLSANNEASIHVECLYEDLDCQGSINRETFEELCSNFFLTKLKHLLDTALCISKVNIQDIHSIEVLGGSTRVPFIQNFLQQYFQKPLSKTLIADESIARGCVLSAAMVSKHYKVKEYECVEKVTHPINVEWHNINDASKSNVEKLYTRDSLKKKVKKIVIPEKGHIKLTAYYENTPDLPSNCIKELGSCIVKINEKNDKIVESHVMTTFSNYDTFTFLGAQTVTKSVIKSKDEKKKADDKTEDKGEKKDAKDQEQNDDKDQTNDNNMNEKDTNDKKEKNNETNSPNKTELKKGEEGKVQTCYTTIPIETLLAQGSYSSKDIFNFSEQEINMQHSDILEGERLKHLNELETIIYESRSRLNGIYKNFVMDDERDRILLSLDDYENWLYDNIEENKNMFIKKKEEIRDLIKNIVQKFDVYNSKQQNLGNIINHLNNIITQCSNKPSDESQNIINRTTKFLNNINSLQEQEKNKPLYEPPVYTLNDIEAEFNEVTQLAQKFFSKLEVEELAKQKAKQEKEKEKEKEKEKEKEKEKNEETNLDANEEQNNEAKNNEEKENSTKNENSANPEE

PfHsp70-1 [3] = target: T2, PfHsp70-1 (Plasmodium falciparum, UniProt Q8IB24); details: previous study, ref [10], cited from earlier work
T2 sequence (Q8IB24 1-677): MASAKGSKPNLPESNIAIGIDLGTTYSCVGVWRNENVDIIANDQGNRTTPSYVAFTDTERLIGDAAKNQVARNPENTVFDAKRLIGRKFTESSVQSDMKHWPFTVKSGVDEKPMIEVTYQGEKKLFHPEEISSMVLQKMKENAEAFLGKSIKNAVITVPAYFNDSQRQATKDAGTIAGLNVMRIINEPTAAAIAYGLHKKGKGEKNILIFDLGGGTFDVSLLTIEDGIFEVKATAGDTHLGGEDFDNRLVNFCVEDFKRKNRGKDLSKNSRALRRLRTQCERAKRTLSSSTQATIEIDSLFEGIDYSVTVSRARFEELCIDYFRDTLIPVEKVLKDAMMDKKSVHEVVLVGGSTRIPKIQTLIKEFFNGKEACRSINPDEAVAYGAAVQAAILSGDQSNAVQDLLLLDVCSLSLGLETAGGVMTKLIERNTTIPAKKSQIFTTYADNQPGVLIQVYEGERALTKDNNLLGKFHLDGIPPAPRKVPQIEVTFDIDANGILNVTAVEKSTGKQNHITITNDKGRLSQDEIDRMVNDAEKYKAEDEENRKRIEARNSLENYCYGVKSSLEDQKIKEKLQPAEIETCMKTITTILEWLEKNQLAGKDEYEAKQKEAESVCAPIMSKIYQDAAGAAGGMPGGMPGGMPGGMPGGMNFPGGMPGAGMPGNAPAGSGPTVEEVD

PfHsp70-1 [4] = target: T2, PfHsp70-1; experiment: SPR self-association, immobilised ligand PfHsp70-1; format: binding

## DnaK: E. coli Hsp70, recombinant
[1]
  association with CH60/GroEL: not with DnaK
  pI of a further group of clients: around 9.5
  pI of majority of clients: 5.5–6.0
  pI of some unique clients: above 10
  size of most clients: around 50 kDa
[1]; unique relative to the other chaperone
  number of unique clients: 41 clients
DnaK
  effect of ATP on self-association: promoted by ATP
[2]
  association with CH60/GroEL: associated with DnaK within the E. coli ΔdnaK52 cell background
  number of clients bound: 110 clients
  size of another prominent client cluster: above 100 kDa
proteins
  number of aggregation-prone (unstable) clients: ~180 proteins

## GFRLLLMYRF
PfHsp70-z
  effect of nucleotide on peptide binding: nucleotide independent
PfHsp70-1 [3]
  effect of nucleotide on peptide affinity: regulated by ADP/ATP

## GFRNNNMYRF
PfHsp70-z
  effect of nucleotide on peptide binding: nucleotide independent
PfHsp70-z; vs GFRLLLMYRF
  peptide preference: preferentially bind to the Asp-enriched peptide
PfHsp70-1 [3]
  effect of nucleotide on peptide affinity: regulated by ADP/ATP
PfHsp70-1 [3]; vs GFRLLLMYRF
  peptide preference: preferentially bind to the Asp-enriched peptide

## PfHsp70-1: canonical cytosolic Hsp70 chaperone of Plasmodium falciparum, recombinant
PfHsp70-1 [4]
  self-association without nucleotide vs ADP: comparable affinity in the absence of nucleotide and in the presence of ADP
PfHsp70-1 [4]; ATP vs apo- or ADP-states
  effect of ATP on self-association: tenfold increase; also recorded: promoted by ATP
